From PubChem BioAssay come the findings set out here.

The nature of assay [1]: inhibitors of TNFa-induced NFkB p65 translocation, primary screen, imaging, HUVEC, MLSMR starter and 10KST1 sets (AID 438;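 active = inhibition above 20% together with a positive visual image hit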;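 note: compound added about 3h40 before a 20 min TNFalpha stimulation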;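 for inhibition: signal is the nuclear over cytoplasmic p65 intensity ratio per well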). The following applies: HUVEC TNFa-induced p65 nuclear translocation; cell count: measured here: nuclei count (cytotoxicity indicator), at 2.08 µM; inhibition: at 2 µM, stronger effect = higher value, 0% TNFa-plus-vehicle, 100% no-TNFa wells.
Assay [2] is described as follows: inhibitors of mutant huntingtin aggregation, primary screen, imaging, exon1htt(103Q)mCFP cells, high-content imaging (AID 483;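 active = visual image review flags a hit and inhibition of aggregation exceeds 20%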;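 note: compound exposure lasted 3 days before fixation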;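 for nuclei count: percent of the per-plate median nuclei count of sample wells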). The conditions noted are these: exon1htt(103Q)mCFP cell line, aggregate imaging, at 2 µM; inhibition of aggregation: stronger effect = higher value; nuclei count: measured here: cell count, toxicity.
A short description of assay [3]: inhibitors of E-selectin induction by TNFa, primary screen, imaging, HUVEC, immunofluorescence, MLSMR starter and 10KST1 sets (AID 487;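 active = visually confirmed hit in the image check and inhibition above 20%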;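 for inhibition: signal is fraction of cell area covered by stained E-selectin grains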;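 for nuclei count: 100% = median nuclei count of all wells on the same plate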). The following applies: HUVEC TNFalpha-induced E-selectin immunofluorescence imaging, at 2 µM; inhibition: stronger effect = higher value; nuclei count: measured here: cell number, toxicity.
Assay [4] concerns the target Voltage-gated potassium channel subunit beta-2 (Rattus norvegicus) (UniProt P62483). Kind of assay: KvBeta enzyme negative modulators, primary screen, biochemical, NADPH fluorescence (AID 622;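 active = fluorescence slope higher than the sample average by over 3 SD, cut at about -0.22 in these data, passing the limit was not always enough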;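 note: slope of raw intensity against log time taken from 70 to 1610 s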). The following applies: recombinant KvBeta, 4-cyanobenzaldehyde reduction, at 10 µM, stronger effect = higher value.
The target is the same in assay [5]. The assay can be described thus: KvBeta positive modulators, primary screen, biochemical, NADPH fluorescence (AID 623;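 active = NADPH fluorescence slope more negative than the mean of all samples by about 3 SD, 99.7% confidence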;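 note: fluorescence intensity change per second fitted from 20 to 320 s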). The conditions noted are these: Recombinant KvBeta, NADPH fluorescence decrease slope, 10 min; at 10 µM; stronger effect = lower value.
For assay [6], the target named is Muscarinic acetylcholine receptor M4 (Homo sapiens) (UniProt P08173). Kind of assay: compounds altering M4/GIRK thallium flux, either direction, primary screen, M4 allosteric agonist project, cell-based, HEK293 M4/GIRK, BTC-AM (AID 625).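 Note: thallium influx through GIRK channels coupled to M4 in HEK293 cells with BTC-AM dye.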 The following applies: at 10 µM, actives lie on both sides. Summed up: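 Material: HEK293 cells with M4 receptor and GIRK channels; Times: cells overnight at 37 °C, BTC-AM loading 1 h, reads 2 min total; Technique: kinetic BTC-AM fluorescence sampled at 1 Hz, 10 s pre-addition baseline; Read-out basis: slope over 15–24 s of trace normalized to starting intensity; Controls: carbachol positive, DMSO negative.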
Chain of Muscarinic acetylcholine receptor M4 (Homo sapiens) (P08173 whole entry, looked up): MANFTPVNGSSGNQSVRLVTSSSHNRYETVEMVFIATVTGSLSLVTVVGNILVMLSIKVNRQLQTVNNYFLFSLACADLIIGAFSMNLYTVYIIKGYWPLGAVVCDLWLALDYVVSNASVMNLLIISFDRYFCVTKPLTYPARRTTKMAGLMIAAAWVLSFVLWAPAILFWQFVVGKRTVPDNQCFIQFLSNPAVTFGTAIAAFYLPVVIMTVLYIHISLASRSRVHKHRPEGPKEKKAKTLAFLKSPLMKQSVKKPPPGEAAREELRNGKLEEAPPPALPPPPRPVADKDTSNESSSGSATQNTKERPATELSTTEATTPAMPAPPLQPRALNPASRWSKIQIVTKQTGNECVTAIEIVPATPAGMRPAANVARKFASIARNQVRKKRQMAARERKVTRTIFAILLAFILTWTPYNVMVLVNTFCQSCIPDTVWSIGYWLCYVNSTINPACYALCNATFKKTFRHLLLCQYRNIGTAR

Assay [7] can be described thus: inhibitors of Sendai virus-induced IRF3 signaling, primary screen, TLR/RLR signaling modifier project, cell-based, Sendai virus stimulus, luciferase, 10K MLSCN set (AID 602276;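 active = inhibition at or above 50% at 10 µM; inactive = inhibition below 50%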;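 note: firefly luciferase from ISG56 promoter only with Renilla not read in this screen; 0% = Sendai virus plus DMSO and 100% = medium plus DMSO without virus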). The conditions noted are these: HEK293 RL24 IRF3 luciferase reporter, at 10 µM, stronger effect = higher value. For orientation: Reporter assays use an easily measured gene product as a stand-in for the process of interest.

A short description of assay [8]: inhibitors of poly I:C-induced TLR3 signaling, primary screen, cell-based, poly I:C stimulus, luciferase, 10K MLSCN set (AID 602277;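 active = inhibition of the reporter signal at or above 50%; inactive = inhibition below 50%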). The following applies: HEK293-TLR3 RL24 IRF3 luciferase reporter, at 10 µM, stronger effect = higher value.

Calls of active or inactive are those of the source.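 Rule for the calls, unless noted: active = fluorescence slope after compound addition differing from the mean of all tested samples at 99.7% confidence, mostly higher but some lower; inactive = the rest.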

Chain of Voltage-gated potassium channel subunit beta-2 (Rattus norvegicus) (P62483 whole entry, looked up): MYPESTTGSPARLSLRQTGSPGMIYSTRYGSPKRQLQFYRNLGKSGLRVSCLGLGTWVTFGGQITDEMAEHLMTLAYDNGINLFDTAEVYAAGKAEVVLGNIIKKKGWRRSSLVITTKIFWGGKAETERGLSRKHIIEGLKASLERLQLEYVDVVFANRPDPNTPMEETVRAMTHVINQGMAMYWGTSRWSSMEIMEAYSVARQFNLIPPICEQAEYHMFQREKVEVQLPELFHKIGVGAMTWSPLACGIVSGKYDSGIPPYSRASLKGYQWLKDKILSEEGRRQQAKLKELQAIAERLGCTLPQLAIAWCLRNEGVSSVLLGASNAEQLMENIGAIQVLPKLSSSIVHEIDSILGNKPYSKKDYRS

What is called inhibition is the drop in the measured response relative to a control, in per cent. As for `Cc1ccc(-c2cc(C(F)F)nc(NCc3cccnc3)n2)cc1`, the cell count in assay [1] is 590. The inhibition in assay [1] is -26.5% (inactive); in assay [3] it was -97.8% (inactive); in assay [7], 7% (inactive); in assay [8] it was -13.6% (inactive). For the same compound, the inhibition of aggregation in assay [2] was -44.3% (inactive). Moreover, the nuclei count was found to be 81.9% in assay [2] and 118% in assay [3]. The fluorescence slope in assay [4] was -0.467 (inactive); in assay [6] it was 0.00586 (inactive). The NADPH fluorescence slope in assay [5] is -1.4e-06 (inactive).

In the case of `Cn1c(=O)cc(SCC(=O)NCC2CCCO2)c2ccc(Cl)cc21` (stereo not drawn), the cell count in assay [1] is 467. Further, the inhibition is -11.6% (inactive) in assay [1], 26.9% (inactive) in assay [3], 10.3% (inactive) in assay [7] and 9.81% (inactive) in assay [8]. Moreover, the inhibition of aggregation in assay [2] is 3.4% (inactive). The nuclei count in assay [2] came to 107%; in assay [3], 93.8%. Moreover, the fluorescence slope in assay [4] was -0.549 (inactive); in assay [6], 0.00522 (inactive). Also, the NADPH fluorescence slope in assay [5] was -3.4e-05 (inactive).

Take `O=C1CN=C(Nc2cccc(C(F)(F)F)c2)N1C1CCCC1`: in assay [1], the cell count turned out to be 421. Also, the inhibition in assay [1] was 4.8% (inactive); in assay [3], -375% (inactive); in assay [7], -11.3% (inactive); in assay [8] it was -11.6% (inactive). Further, in assay [2], the inhibition of aggregation was -11% (inactive). Further, the values for the nuclei count in assay [2] and in assay [3] were 107% and 149%, respectively. Besides, the fluorescence slope is -0.436 (inactive) in assay [4] and 0.00643 (inactive) in assay [6]. In assay [5], the NADPH fluorescence slope is -0.000109 (inactive).

Turning to `COC(=O)c1oc2ccc(OC)cc2c1N`, the cell count in assay [1] was 669. Also, the inhibition in assay [1] is 5.5% (inactive); in assay [3], -4.2% (inactive); in assay [7] it was -31.8% (inactive); in assay [8], -55% (inactive). Moreover, in assay [2], the inhibition of aggregation is 18.1% (inactive). The nuclei count came out at 85.1% in assay [2] and 101% in assay [3]. Besides, the fluorescence slope in assay [4] was -0.523 (inactive); in assay [6] it was 0.00575 (inactive). For the same compound, the NADPH fluorescence slope in assay [5] is 5.1e-06 (inactive).

Turning to `CCn1cc(C(=O)NCCN(C)CCc2ccccc2)c(=O)c2cc(S(=O)(=O)N(C)C)ccc21`, in assay [1], the cell count is 543. Besides, the inhibition was -20.4% (inactive) in assay [1], -10.5% (inactive) in assay [3], 14% (inactive) in assay [7] and 18.4% (inactive) in assay [8]. Further, the inhibition of aggregation in assay [2] is -8.6% (inactive). For the same compound, the figures for the nuclei count in assay [2] and in assay [3] were 118% and 110%, respectively. For the same compound, the fluorescence slope was -0.494 (inactive) in assay [4] and 0.00668 (inactive) in assay [6]. Further, the NADPH fluorescence slope in assay [5] is 0.0002 (inactive).

On to `CC(Sc1nnc(-c2cc3ccccc3o2)n1-c1ccccc1)C(=O)O` (stereo not drawn), for which the cell count in assay [1] worked out at 613. Moreover, the inhibition is 0.8% (inactive) in assay [1], -223% (inactive) in assay [3], 21.2% (inactive) in assay [7] and 39.8% (inactive) in assay [8]. Further, the inhibition of aggregation in assay [2] was 14.7% (inactive). For the same compound, the results for the nuclei count in assay [2] and in assay [3] were 105% and 108%, respectively. In addition, the results for the fluorescence slope in assay [4] and in assay [6] were -0.585 (inactive) and 0.00554 (inactive), respectively. Moreover, the NADPH fluorescence slope in assay [5] was -5.2e-05 (inactive).

Regarding `O=C(NC1CC2CCC1C2)C1COc2ccccc2O1` (stereo not drawn), the cell count in assay [1] came to 297. Besides, the inhibition is -3.7% (inactive) in assay [1], 18.8% (inactive) in assay [3], 0.357% (inactive) in assay [7] and -2.86% (inactive) in assay [8]. Moreover, the inhibition of aggregation in assay [2] is 1.9% (inactive). Further, the nuclei count in assay [2] turned out to be 89.3%; in assay [3] it was 97.5%. In addition, the fluorescence slope in assay [4] is -0.46 (inactive); in assay [6], 0.00453 (inactive). For the same compound, the NADPH fluorescence slope in assay [5] is -3.9e-05 (inactive).

As for `CCn1c(SCC(=O)Nc2nnc(C)s2)nnc1-c1ccncc1`, the cell count in assay [1] turned out to be 554. The inhibition in assay [1] was -17.9% (inactive); in assay [3], -53.1% (inactive); in assay [7] it was 15.2% (inactive); in assay [8], 0.883% (inactive). Also, the inhibition of aggregation in assay [2] was 25.6% (inactive). For the same compound, the nuclei count amounted to 92.8% in assay [2] and 114% in assay [3]. The fluorescence slope was -0.301 (inactive) in assay [4] and 0.00811 (inactive) in assay [6]. Further, in assay [5], the NADPH fluorescence slope is -5.1e-05 (inactive).
